Calls of active or inactive are those of the source. The calls are words filed in the database; no cut-off is given here.
Legend:
NCI-H460 [1] = assay: Effect on topotecan-induced cytotoxicity against human H460 cells assessed as fold change in topotecan IC50 at 2 uM after 72 hrs by MTT assay relative to topotecan IC50; format: functional
Method in brief: (§1)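 Parental S1 colon and H460 lung cancer cells were exposed for 72 h to a mitoxantrone or topotecan concentration series, with or without modulator at 0.5–3.0 μM, and read by MTT. Fold-reversal is IC50 without modulator divided by IC50 with modulator, taken from dose-response curves of three independent experiments.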

S1-M1-80 [2] = assay: Potentiation of topotecan-induced apoptosis in human S1-M1-80 cells harboring ABCG2 (unknown origin) assessed as early apoptotic cells at 10 uM incubated for 48 hrs by annexin V/propidium iodide staining based flow cytometry (reference value: 3%); format: functional
[3] = target: T1, Broad substrate specificity ATP-binding cassette transporter ABCG2 (Homo sapiens, UniProt Q9UNQ0); assay: Reversal of human ABCG2-mediated multidrug resistance in HEK293/R482 cells assessed as potentiation of mitoxantrone-induced cytotoxicity after 72 hrs by CCK8 assay; format: cell-based
T1 sequence (Q9UNQ0 whole entry): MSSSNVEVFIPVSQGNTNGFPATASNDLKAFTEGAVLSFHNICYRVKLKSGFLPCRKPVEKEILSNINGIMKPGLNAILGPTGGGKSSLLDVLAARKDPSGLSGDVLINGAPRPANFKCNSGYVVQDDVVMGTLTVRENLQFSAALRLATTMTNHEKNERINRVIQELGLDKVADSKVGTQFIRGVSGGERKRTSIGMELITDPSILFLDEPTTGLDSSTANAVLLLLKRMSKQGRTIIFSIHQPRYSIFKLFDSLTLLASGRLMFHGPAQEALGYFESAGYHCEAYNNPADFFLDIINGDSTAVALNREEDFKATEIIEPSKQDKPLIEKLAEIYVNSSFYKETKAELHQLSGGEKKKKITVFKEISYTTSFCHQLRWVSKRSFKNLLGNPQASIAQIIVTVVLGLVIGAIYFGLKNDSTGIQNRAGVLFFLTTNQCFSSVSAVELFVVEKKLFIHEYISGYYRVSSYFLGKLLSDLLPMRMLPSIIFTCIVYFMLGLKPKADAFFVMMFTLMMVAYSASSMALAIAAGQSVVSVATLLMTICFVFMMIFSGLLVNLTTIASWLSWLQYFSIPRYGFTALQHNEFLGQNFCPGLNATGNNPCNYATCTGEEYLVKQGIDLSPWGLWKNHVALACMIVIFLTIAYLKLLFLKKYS
Method in brief: (§2)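 Cells were seeded at 5000/well for 24 h, then given colchicine, etoposide, mitoxantrone or topotecan ± non-toxic modulator (0.5–3.0 μM) for 72 h, with DMSO up to 0.5%. IC50 came from fitted curves (mean ± SD, three experiments). Fold-reversal = IC50 without modulator ÷ IC50 with modulator.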

NCI-H460 [4] = assay: Effect on mitoxantrone-induced cytotoxicity against human H460 cells assessed as change in mitoxantrone IC50 at 3 uM after 72 hrs by MTT assay relative to mitoxantrone IC50; format: functional; method in brief: as §1
[5] = target: T1, Broad substrate specificity ATP-binding cassette transporter ABCG2; assay: Modulation of ABCG2 (unknown origin) expressed in S1-M1-80 cells assessed as increase in intracellular pheophorbide A accumulation at 20 uM incubated for 1 hr by FACScan flow cytometry; format: cell-based; details: s1-m1-80, 1 h
Method in brief: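 Cells held drug-free 7 days. 3 × 10^5 cells were suspended in IMDM with 5% FCS and loaded with pheophorbide A (ex 395/em 670 nm) for 1 h, with or without LCA (20 μM for single-concentration accumulation) or Ko143 3 μM as reference. Read immediately by flow cytometry. Efflux inhibition was run over a concentration range; mean ± SD of three experiments.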

S1-M1-80 [6] = assay: Potentiation of topotecan-induced apoptosis in human S1-M1-80 cells harboring ABCG2 (unknown origin) assessed as late apoptotic cells at 10 uM incubated for 48 hrs by annexin V/propidium iodide staining based flow cytometry (reference value: 6%); format: functional
[7] = target: T1, Broad substrate specificity ATP-binding cassette transporter ABCG2; assay: Reversal of human ABCG2-mediated multidrug resistance in HEK293/R482 cells assessed as fold change in mitoxantrone IC50 at 3 uM after 72 hrs by CCK8 assay relative to mitoxantrone IC50; format: cell-based; method in brief: as §2
S1 [8] = assay: Induction of apoptosis in human S1 cells assessed as viable cells at 10 uM incubated for 48 hrs in presence of topotecan by annexin V/propidium iodide staining based flow cytometry (reference value: 94.1%); format: functional; details: S1, 48 h, read-out: Activity
S1 [9] = assay: Effect on mitoxantrone-induced cytotoxicity against human S1 cells assessed as fold change in mitoxantrone IC50 at 0.5 uM after 72 hrs by MTT assay relative to mitoxantrone IC50; format: functional; method in brief: as §1
S1 [10] = assay: Effect on mitoxantrone-induced cytotoxicity against human S1 cells assessed as fold change in mitoxantrone IC50 at 3 uM after 72 hrs by MTT assay relative to mitoxantrone IC50; format: functional; method in brief: as §1
NCI-H460 [11] = assay: Effect on topotecan-induced cytotoxicity against human H460 cells assessed as fold change in topotecan IC50 at 0.5 uM after 72 hrs by MTT assay relative to topotecan IC50; format: functional; method in brief: as §1
[12] = target: Multidrug resistance-associated protein 1 (Homo sapiens, UniProt P33527); assay: Reversal of human ABCC1-mediated multidrug resistance in HEK293/MRP1 cells assessed as fold-change in etoposide IC50 at 3 uM after 72 hrs by CCK8 relative to etoposide IC50; format: cell-based; method in brief: as §2
S1-M1-80 [13] = assay: Downregulation of ABCG2 expression in human S1-M1-80 cells at 0.5 to 3 uM incubated for 72 hrs by Western blot analysis; format: functional, cell-based
Method in brief: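 S1-M1–80 and H460-MX20 cells were treated with 0.5–3.0 μM or DMSO vehicle for 72 h, then run on SDS-PAGE and immunoblotted with BXP-21 (1:15000) for ABCG2. α-Tubulin (1:100000) served as loading control, with HRP goat anti-mouse secondary. Bands were quantified as mean ± SEM of three independent experiments.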

S1-M1-80 [14] = assay: Potentiation of topotecan-induced apoptosis in human S1-M1-80 cells harboring ABCG2 (unknown origin) assessed as viable cells at 10 uM incubated for 48 hrs by annexin V/propidium iodide staining based flow cytometry (reference value: 90.6%); format: functional; details: S1-M1-80, 48 h, read-out: Activity
[15] = Cytotoxicity against human NCI-H460/MX20 cells harboring ABCG2 after 72 hrs by MTT assay; format: functional, cell-based; details: NCI-H460/MX20, 72 h
Method in brief: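 Cells seeded at 5000/well, allowed 24 h, then exposed to a concentration series for 72 h at 37 °C in DMSO vehicle (up to 0.5% v/v). HEK293 lines were read with CCK-8 and cancer lines with MTT. IC50 was taken from fitted dose-response curves over at least three independent experiments. Lines were kept drug-free for 7 days before assay.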

[16] = target: T1, Broad substrate specificity ATP-binding cassette transporter ABCG2; assay: Reversal of ABCG2 (unknown origin)-mediated multidrug resistance in human H460-MX20 cells assessed as fold change in mitoxantrone IC50 at 2 uM after 72 hrs by MTT assay relative to mitoxantrone IC50; format: cell-based
Method in brief: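 Cells held drug-free 7 days, seeded at 5000 per well for 24 h, then exposed 72 h to mitoxantrone or topotecan dilutions with DMSO (≤0.5%), LCA 0.5–3.0 μM, or Ko143 1.0 μM. Viability was read by MTT. IC50 came from fitted dose-response curves of three independent experiments. Fold-reversal = IC50 without modulator divided by IC50 with modulator.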

Multidrug resistance-associated protein 1, sequence (P33527 whole entry): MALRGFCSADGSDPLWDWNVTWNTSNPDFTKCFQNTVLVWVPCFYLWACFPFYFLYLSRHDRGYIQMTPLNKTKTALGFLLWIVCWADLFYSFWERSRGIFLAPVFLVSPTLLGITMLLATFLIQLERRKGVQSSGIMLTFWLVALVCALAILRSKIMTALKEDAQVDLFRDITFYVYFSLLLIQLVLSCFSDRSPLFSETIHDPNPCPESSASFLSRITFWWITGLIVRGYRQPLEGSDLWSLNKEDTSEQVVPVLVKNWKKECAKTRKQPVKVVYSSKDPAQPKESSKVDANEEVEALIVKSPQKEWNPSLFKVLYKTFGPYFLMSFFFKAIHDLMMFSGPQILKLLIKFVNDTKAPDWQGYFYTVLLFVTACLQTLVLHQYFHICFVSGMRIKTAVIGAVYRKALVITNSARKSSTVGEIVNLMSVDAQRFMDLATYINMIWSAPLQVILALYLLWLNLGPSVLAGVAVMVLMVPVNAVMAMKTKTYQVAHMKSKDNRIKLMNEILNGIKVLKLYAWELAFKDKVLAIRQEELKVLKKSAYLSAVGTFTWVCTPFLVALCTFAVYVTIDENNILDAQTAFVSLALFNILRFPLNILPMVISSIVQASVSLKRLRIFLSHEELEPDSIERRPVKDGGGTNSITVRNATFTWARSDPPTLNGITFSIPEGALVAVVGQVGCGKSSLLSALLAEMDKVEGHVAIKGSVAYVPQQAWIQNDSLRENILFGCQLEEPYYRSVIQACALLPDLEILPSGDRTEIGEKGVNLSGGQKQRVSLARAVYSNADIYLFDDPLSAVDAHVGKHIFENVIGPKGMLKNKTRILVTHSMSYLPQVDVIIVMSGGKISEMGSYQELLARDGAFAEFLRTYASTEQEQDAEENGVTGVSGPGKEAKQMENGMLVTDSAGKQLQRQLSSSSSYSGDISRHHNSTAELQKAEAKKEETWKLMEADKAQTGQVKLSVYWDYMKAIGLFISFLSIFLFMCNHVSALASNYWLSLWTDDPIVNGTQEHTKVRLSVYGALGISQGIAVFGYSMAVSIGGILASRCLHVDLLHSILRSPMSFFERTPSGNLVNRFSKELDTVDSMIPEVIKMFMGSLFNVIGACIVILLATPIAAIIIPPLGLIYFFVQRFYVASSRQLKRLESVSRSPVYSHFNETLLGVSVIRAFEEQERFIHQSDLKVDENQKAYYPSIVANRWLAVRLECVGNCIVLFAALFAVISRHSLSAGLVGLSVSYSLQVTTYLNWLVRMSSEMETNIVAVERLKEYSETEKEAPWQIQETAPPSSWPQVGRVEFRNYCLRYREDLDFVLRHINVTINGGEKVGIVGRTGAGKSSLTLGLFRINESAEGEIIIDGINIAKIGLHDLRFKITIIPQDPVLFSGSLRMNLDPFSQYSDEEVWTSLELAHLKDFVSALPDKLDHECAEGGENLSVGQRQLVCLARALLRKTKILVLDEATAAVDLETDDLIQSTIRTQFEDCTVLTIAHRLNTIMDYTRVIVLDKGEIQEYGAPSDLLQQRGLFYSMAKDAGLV

Activity [5]: Active | fold change (FC) [12]: 1.1
Structure (SMILES): C=CC(C)(C)c1cc(/C=C/C(=O)c2ccc(O)cc2)c(OC)cc1O [LICOAGROCHACONE A]
fold change (FC) (NCI-H460 [1]): 1.7 | Activity (S1-M1-80 [2]): 9% | Activity [3]: Dose-dependent effect | fold change (FC) (NCI-H460 [4]): 1.1 | Activity (S1-M1-80 [6]): 22.5% | fold change (FC) [7]: 8.1 | viability at 10 µM (S1 [8]): 44.1% | fold change (FC) (S1 [9]): 1.1 | fold change (FC) (S1 [10]): 1 | fold change (FC) (NCI-H460 [11]): 1.5 | Activity (S1-M1-80 [13]): inactive | viability at 10 µM (S1-M1-80 [14]): 67.8% | IC50 [15]: 10 to 50 µM | fold change (FC) [16]: 15.5

From ChEMBL document CHEMBL4627381, “Licochalcone A Selectively Resensitizes ABCG2-Overexpressing Multidrug-Resistant Cancer Cells to Chemotherapeutic Drugs” (J Nat Prod, 2020)
